Measurements as given in ChEMBL document CHEMBL4808198, “Synthesis, bioevaluation and docking studies of new imidamide derivatives as nitric oxide synthase inhibitors” (Bioorg Med Chem, 2021).

What was measured:
[1] = target: T1, Nitric oxide synthase, inducible (Homo sapiens, UniProt P35228); assay: Inhibition of N-terminal His-tagged human recombinant iNOS expressed in Escherichia coli assessed as reduction in L-[3H]-citrulline level using L-[3H]-arginine as substrate incubated for 30 min by scintillation counting
T1 sequence (P35228 whole entry): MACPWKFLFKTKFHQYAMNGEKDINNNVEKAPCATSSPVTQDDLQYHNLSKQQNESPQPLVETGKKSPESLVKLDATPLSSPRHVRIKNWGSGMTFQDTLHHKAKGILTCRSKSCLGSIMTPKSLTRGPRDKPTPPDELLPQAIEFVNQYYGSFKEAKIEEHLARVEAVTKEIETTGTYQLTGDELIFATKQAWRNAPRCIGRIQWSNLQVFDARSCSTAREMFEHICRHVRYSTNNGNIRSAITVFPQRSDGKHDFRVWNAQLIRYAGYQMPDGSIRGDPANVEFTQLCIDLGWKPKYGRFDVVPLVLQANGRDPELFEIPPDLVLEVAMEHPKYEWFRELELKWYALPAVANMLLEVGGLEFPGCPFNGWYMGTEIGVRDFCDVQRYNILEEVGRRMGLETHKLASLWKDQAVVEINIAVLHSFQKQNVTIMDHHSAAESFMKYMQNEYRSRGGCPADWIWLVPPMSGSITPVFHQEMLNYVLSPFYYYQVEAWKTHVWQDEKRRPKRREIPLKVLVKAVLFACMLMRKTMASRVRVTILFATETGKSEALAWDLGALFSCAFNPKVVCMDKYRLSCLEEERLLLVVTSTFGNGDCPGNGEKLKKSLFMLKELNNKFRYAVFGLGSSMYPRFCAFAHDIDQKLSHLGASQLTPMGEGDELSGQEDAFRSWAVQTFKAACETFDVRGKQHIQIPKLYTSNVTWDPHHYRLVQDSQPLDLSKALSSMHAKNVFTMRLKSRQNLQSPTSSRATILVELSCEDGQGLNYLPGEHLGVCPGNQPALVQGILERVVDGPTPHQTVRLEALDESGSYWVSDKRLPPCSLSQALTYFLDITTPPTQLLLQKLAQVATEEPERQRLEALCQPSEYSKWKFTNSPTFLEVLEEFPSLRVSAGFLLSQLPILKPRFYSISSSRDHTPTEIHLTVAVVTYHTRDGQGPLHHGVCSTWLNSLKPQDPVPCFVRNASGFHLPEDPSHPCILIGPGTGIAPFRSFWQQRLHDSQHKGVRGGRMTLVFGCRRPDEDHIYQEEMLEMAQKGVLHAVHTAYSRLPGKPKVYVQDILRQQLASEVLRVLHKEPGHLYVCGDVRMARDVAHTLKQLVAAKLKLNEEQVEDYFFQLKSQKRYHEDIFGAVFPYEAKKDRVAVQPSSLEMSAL

[2] = target: T2, Nitric oxide synthase 1 (Homo sapiens, UniProt P29475); assay: Inhibition of human recombinant nNOS expressed in Escherichia coli assessed as reduction in L-[3H]-citrulline level using L-[3H]-arginine as substrate incubated for 30 min by scintillation counting
T2 sequence (P29475 whole entry): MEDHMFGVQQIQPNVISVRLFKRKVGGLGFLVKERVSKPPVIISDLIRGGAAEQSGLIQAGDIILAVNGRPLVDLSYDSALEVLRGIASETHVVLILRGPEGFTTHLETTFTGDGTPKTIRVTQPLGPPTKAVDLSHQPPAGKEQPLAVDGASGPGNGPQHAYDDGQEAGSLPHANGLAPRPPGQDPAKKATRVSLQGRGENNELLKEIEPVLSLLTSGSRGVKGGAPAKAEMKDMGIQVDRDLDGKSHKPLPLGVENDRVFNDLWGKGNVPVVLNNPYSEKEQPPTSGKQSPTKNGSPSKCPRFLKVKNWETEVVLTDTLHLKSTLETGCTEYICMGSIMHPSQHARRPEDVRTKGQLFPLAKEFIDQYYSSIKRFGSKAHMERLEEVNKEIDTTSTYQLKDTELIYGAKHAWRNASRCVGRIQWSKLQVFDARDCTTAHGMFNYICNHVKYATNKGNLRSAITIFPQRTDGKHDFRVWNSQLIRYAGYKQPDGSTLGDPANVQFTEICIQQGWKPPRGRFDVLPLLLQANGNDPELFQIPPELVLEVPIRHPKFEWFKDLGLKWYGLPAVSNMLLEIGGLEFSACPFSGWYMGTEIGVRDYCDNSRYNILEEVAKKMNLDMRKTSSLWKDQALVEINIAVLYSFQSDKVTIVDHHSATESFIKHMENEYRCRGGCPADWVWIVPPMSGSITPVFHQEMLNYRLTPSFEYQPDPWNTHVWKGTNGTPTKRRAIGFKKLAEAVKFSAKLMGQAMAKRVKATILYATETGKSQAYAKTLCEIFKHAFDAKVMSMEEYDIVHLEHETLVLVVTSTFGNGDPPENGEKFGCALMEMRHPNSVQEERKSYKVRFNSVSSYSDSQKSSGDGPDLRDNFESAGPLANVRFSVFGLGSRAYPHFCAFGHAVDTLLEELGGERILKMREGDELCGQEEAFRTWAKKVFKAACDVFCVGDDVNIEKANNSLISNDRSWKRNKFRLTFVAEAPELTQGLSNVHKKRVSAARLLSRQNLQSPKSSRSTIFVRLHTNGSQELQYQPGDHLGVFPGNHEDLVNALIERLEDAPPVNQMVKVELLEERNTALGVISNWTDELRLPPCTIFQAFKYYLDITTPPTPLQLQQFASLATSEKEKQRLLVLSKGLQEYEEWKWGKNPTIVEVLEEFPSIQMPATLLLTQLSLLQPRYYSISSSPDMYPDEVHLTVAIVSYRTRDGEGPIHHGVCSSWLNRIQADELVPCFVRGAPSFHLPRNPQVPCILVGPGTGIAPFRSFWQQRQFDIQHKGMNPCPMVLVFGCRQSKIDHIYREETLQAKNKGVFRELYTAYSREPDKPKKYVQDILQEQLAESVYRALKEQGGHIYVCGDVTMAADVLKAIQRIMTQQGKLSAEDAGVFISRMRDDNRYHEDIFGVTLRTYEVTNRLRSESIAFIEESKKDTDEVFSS

[3] = target: T2, Nitric oxide synthase 1; assay: Inhibition of human recombinant nNOS expressed in Escherichia coli assessed as reduction in L-[3H]-citrulline level using L-[3H]-arginine as substrate at 1 mM incubated for 30 mins by liquid scintillation method relative to control
[4] = target: T1, Nitric oxide synthase, inducible; assay: Inhibition of N-terminal His-tagged human recombinant iNOS expressed in Escherichia coli assessed as reduction in L-[3H]-citrulline level using L-[3H]-arginine as substrate at 1 mM incubated for 30 mins by liquid scintillation method relative to control
[5] = tested on: HUVEC; assay: Cytotoxicity against HUVEC assessed as reduction in cell viability at 10 to 100 uM measured after 30 mins by MTT assay; type: cell-based; settings: human, 0.5 h, 500 µM, in the assay text read “10 to 500 uM” for “10 to 100 uM”
Procedure, shortened: (§1)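 HUVECs seeded at 1x10⁴ cells/well, grown 24 h at 37 °C, switched to serum-free medium for at least 2 h, then exposed to serial dilutions (10 - 500 µM) for 30 min. MTT added for 3 h at 37 °C, formazan dissolved in DMSO, absorbance read at 570 nm minus 630 nm background. Viability given as % of untreated cells. At least three independent runs in triplicate.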

[6] = Cytotoxicity against HUVEC assessed as reduction in cell viability at 500 uM measured after 30 mins by MTT assay relative to control; type: cell-based; settings: human, HUVEC cells, read-out: INH
Procedure, shortened: as §1

[7] = target: T3, Nitric oxide synthase 3 (Rattus norvegicus, UniProt Q62600); assay: Inhibition of eNOS in Wistar rat endothelium-intact thoracic aortic rings assessed as inhibition of acetylcholine-evoked relaxation at 100 uM pretreated with compound for 30 mins followed by norepinephrine addition and later incubated with acetylcholine; type: tissue-based, Thoracic aorta; settings: 0.5 h
T3 sequence (Q62600 whole entry): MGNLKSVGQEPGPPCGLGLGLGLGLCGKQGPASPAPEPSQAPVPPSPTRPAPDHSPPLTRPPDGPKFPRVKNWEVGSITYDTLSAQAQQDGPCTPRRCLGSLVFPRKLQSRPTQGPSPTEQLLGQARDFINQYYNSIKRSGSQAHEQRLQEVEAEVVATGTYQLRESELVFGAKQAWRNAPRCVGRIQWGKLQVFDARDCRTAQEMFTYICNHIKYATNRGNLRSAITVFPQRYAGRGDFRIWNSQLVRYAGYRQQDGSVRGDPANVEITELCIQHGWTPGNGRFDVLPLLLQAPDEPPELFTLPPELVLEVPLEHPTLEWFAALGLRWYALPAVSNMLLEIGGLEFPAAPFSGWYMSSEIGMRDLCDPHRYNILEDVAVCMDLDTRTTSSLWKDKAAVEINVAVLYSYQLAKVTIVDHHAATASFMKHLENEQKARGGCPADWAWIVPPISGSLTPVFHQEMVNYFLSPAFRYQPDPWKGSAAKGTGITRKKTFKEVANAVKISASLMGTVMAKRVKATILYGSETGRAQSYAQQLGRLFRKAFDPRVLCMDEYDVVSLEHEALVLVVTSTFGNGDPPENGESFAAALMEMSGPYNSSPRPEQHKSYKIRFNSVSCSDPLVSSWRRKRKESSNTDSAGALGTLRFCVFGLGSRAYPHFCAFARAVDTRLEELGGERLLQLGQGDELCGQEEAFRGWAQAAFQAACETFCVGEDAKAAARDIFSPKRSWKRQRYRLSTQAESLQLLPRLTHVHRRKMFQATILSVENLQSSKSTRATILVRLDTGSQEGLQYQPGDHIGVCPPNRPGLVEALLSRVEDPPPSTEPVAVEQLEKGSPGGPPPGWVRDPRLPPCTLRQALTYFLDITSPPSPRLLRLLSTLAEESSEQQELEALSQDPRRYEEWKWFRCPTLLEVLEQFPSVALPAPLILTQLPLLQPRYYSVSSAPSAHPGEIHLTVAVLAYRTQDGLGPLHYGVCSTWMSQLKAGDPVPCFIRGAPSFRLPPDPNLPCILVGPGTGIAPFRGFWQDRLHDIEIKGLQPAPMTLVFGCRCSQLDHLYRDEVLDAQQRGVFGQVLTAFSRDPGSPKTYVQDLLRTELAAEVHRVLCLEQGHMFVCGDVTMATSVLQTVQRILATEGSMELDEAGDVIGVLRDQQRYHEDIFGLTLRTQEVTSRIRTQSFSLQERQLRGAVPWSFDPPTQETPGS
Procedure, shortened: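 Descending thoracic aortic rings with endothelium were held in Krebs solution at 37 °C, gassed with 95% O2/5% CO2, at 2 g resting tension, with isometric force recorded. Rings were incubated 30 min with test agent or DMSO vehicle (1/10⁶), then contracted with 1 µM norepinephrine. At plateau, acetylcholine was added cumulatively. Relaxation is given as % of norepinephrine contraction; n = rings from different rats; two-way ANOVA with Dunnett.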

[8] = target: T3, Nitric oxide synthase 3; assay: Inhibition of eNOS in Wistar rat endothelium-intact thoracic aortic rings assessed as inhibition of acetylcholine-evoked relaxation at 20 uM pretreated with compound for 30 mins followed by norepinephrine addition and later incubated with acetylcholine; type: tissue-based, Thoracic aorta; settings: 0.5 h
Procedure, shortened: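 Rat descending thoracic aortic rings with endothelium, in Krebs at 37 °C gassed with 95% O₂/5% CO₂, 2 g resting tension, isometric recording. Incubated 30 min with compound (20 µM), L-NAME (100 µM) or DMSO vehicle (1/10⁶), contracted with 1 µM norepinephrine, then cumulative acetylcholine. Relaxation given as % of norepinephrine contraction. Two-way ANOVA with Dunnett's test.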

Compound | IC50 [1] | IC50 [2] | inhibition [3] | inhibition [4] | inhibition (INH) [8] | Activity [5] | cytotoxicity at 0.5 h, 500 µM [6] | inhibition (INH) [7]
COC(=O)[C@@H](N)CCCNC(=N)N[N+](=O)[O-] [L-NAME] |  |  |  |  |  |  |  | Active
N=C(NCCC(O)c1ccccc1N)c1ccc(Cl)cc1 (stereo not given) |  |  | 31.6% | 73.2% |  |  |  | 
COc1ccc(N)c(C(O)CCNC(=N)c2ccc(C(F)(F)F)cc2)c1 (stereo not given) | 20 µM | > 1000 µM | 12.5% | 99.6% | Not Active | Non-Toxic | 20% | 
COc1ccc(N)c(C(O)CCNC(=N)c2ccc(Cl)cc2)c1 (stereo not given) |  |  | 58.5% | 81% |  |  |  | 
N=C(NCCC(=O)c1ccccc1N)c1ccc(C(F)(F)F)cc1 |  |  | 56% | 68.6% |  |  |  | 
N=C(NCCC(O)c1ccccc1N)c1ccc(C(F)(F)F)cc1 (stereo not given) |  |  | 36.5% | 60.5% |  |  |  | 
N=C(NCCC(O)c1ccccc1N)c1ccccc1 (stereo not given) |  |  | 23.2% | 64.1% |  |  |  | 
CC(=N)NCCC(O)c1cc(Cl)ccc1N (stereo not given) |  |  | 66.1% | 49.1% |  |  |  | 
CC(=N)NCCC(O)c1ccccc1N (stereo not given) |  |  | 28.3% | 16.2% |  |  |  | 
COc1ccc(N)c(C(O)CCNC(=N)c2ccccc2)c1 (stereo not given) | 22.5 µM | > 1000 µM | 7.18% | 95.9% |  | Non-Toxic | 20% | 
N=C(NCCC(=O)c1ccccc1N)c1ccc(Cl)cc1 |  |  | 37.4% | 33.4% |  |  |  | 
N=C(NCCC(=O)c1ccccc1N)c1ccccc1 |  |  | 66.5% | 35.6% |  |  |  | 

The next lines start with results.

IC50 [1] | IC50 [2] | inhibition [3] | inhibition [4] | inhibition (INH) [8] | Compound | Activity [5] | cytotoxicity at 0.5 h, 500 µM [6] | inhibition (INH) [7]
59.7 µM | 223 µM | 89.2% | 97.6% |  | COc1ccc(N)c(C(=O)CCNC(C)=N)c1 |  |  | 
25.6 µM | > 1000 µM | 19.9% | 99.1% |  | CC(=N)NCCC(=O)c1cc(Cl)ccc1N | Non-Toxic | 20% | 
> 1000 µM | 325 µM | 88.8% | 22.2% |  | CC(=N)NCCC(=O)c1ccccc1N |  |  | 
100 µM | > 1000 µM |  |  |  | CCNC(=O)NCCC(=O)c1cc(Cl)ccc1N |  |  | 
45.2 µM | 194 µM | 85.9% | 94.7% |  | COc1ccc(N)c(C(=O)CCNC(=N)c2ccccc2)c1 | Non-Toxic | 20% | 
180 µM | 130 µM |  |  |  | CNC(=S)NCCC(O)c1cc(OC)ccc1N (stereo not given) |  |  | 
 |  | 86.4% | 75.1% |  | COc1ccc(N)c(C(=O)CCNC(=N)c2ccc(Cl)cc2)c1 |  |  | 
 |  | 19% | 57.4% |  | COc1ccc(N)c(C(O)CCNC(C)=N)c1 (stereo not given) |  |  | 
